In ChEMBL document CHEMBL4813972, “A grafted peptidomimetic for EGFR heterodimerization inhibition: Implications in NSCLC models” (Eur J Med Chem, 2021):
Active and inactive are the calls of the source. The calls are words filed in the database; no cut-off is given here. Starred links: 1 amine or outer side, 2 acyl side, 3 side chain; linkers in the order of their positions; H or OH if unused. Positions of bridges follow the written chain, without caps; N, C: chain ends. Non-standard residues stand in square brackets, D forms with d. Residues, ends and D or L forms follow the SMILES beside them. X1 = N=C(N)NCCC[C@H](N[*:2])C(=O)NC(=O)[C@H](CC(=O)O)NC(=O)[*:1]; βAla(3R-(1-naphthyl)) = O=C(C[C@@H](N[*:1])c1cccc2ccccc12)[*:2]; βAla(3S-(1-naphthyl)) = O=C(C[C@H](N[*:1])c1cccc2ccccc12)[*:2]

Legend:
BT-474 = experiment: Antiproliferative activity against human BT-474 cells overexpressing HER2 assessed as cell growth inhibition incubated for 72 hrs by cell titer glo assay; assay type: functional, cell-based; conditions: BT-474, 72 h
MCF7 = experiment: Antiproliferative activity against human MCF7 cells with silenced HER2 assessed as cell growth inhibition incubated for 72 hrs by cell titer glo assay; assay type: functional, cell-based; conditions: MCF7, 72 h
Summary of the method: (§1)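 Cells seeded at 1×10^4 per well, left overnight at 37 °C/5% CO2, then exposed to a concentration series of peptide (up to 200, down to 0.01 μM) for 72 h. 1% SDS and 1% DMSO served as controls. Cells were PBS-washed, CellTiter-Glo added and luminescence read. IC50 taken from three independent experiments per cell line.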

Calu-3 [1] = experiment: Antitumor activity in human Calu-3 cells xenografted in Foxn1nu/Foxn1+ mouse assessed as reduction in tumor growth at 8 mg/kg, IT(Intratumoral) administered thrice a week for 21 days and measured on day 21 relative to control; conditions: time 21.0 day
Calu-3 [2] = experiment: Antitumor activity in human Calu-3 cells xenografted in Foxn1nu/Foxn1+ mouse assessed as reduction in tumor growth at 6 mg/kg, IT(Intratumoral) administered thrice a week for 21 days in presence of trastu-zumab and measured on day 21 relative to control; assay type: functional, organism-based; conditions: time 21.0 day
MCF-10A = experiment: Cytotoxicity against human MCF-10A cells assessed as cell growth inhibition incubated for 72 hrs by cell titer glo assay; assay type: cell-based; summary of the method: as §1
[3] = Toxicity in BALB/c mouse assessed as increase in Ki-67 expression at 5 ug/ml, iv administered on day 0 and 10 and spleenocytes collected on day 13 and incubated for 48 hrs by flow cytometry analysis; assay type: organism-based; conditions: in vivo, 360 h, dose 5 µg/ml, time 15 day
Summary of the method: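 Splenocytes from PBS- or peptide-primed BALB/c mice (6 mg/kg i.v. days 0 and 10; harvested day 13) cultured 48 h with concanavalin A 5 μg/mL. Ki67 in CD3+ cells measured by flow cytometry after viability, surface and intracellular staining.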

A549 = experiment: Antiproliferative activity against human A549 cells overexpressing HER2 assessed as cell growth inhibition incubated for 72 hrs by cell titer glo assay; assay type: functional, cell-based; conditions: A549, 72 h; summary of the method: as §1
Calu-3 [4] = experiment: Antiproliferative activity against human Calu-3 cells overexpressing HER2 assessed as cell growth inhibition incubated for 72 hrs by cell titer glo assay; assay type: functional, cell-based; conditions: Calu-3, 72 h

| SMILES | IC50 (BT-474) | IC50 (MCF7) | also measured |
| --- | --- | --- | --- |
| CC[C@H](C)[C@H]1C(=O)NC(=O)[C@H](CCCNC(=N)N)NC(=O)C[C@H](c2cccc3ccccc23)NC(=O)N[C@H]2CSSC[C@H](NC(=O)C[C@H](c3cccc4ccccc34)NC(=O)[C@H](CCCNC(=N)N)NC(=O)[C@@H]3CCCN3C(=O)[C@@H]3CCCN13)C(=O)N[C@@H](Cc1ccccc1)C(=O)N1CCC[C@H]1C(=O)N[C@@H](CC(=O)O)C(=O)NC(=O)[C@H](CC(=O)O)NC(=O)[C@H](Cc1ccccc1)NC2=O | 2.94 µM | > 50 µM |  |
| Cc1ccc(OCC(O)C(C)NC(C)C)c2c1CCC2 (stereo unspecified) |  |  | Activity (Calu-3 [1]): Active; Activity (Calu-3 [2]): Active |
| N=C(N)NCCC[C@@H]1NC(=O)[C@H]2CCCN2C(=O)[C@@H]2CCCN2C(=O)[C@H](CCCNC(=N)N)NC(=O)C[C@H](c2cccc3ccccc23)NC(=O)N[C@H]2CSSC[C@H](NC(=O)C[C@H](c3cccc4ccccc34)NC1=O)C(=O)N[C@@H](Cc1ccccc1)C(=O)N[C@@H](CC(=O)O)C(=O)NC(=O)[C@H](CC(=O)O)NC(=O)[C@H](Cc1ccccc1)NC2=O | 3.65 µM | > 50 µM |  |
| N=C(N)NCCC[C@@H]1NC(=O)[C@H]2CCCN2C(=O)[C@@H]2CCCN2C(=O)[C@H](CCCNC(=N)N)NC(=O)C[C@H](c2cccc3ccccc23)NC(=O)[C@H](Cc2ccccc2)NC(=O)[C@H](CC(=O)O)NC(=O)[C@H](CC(=O)O)NC(=O)[C@H](Cc2ccccc2)NC(=O)C[C@H](c2cccc3ccccc23)NC1=O (cyclo(DDF[βAla(3R-(1-naphthyl))]RP[dP]R[βAla(3R-(1-naphthyl))]F)) |  | > 50 µM | IC50 (MCF-10A): 40 µM |
| Cc1cn(C2C[C@H](N=[N+]=[N-])[C@@H](CO)O2)c(=O)[nH]c1=O (stereo partly specified) |  |  | Activity [3]: Toxic |
| CC[C@H](C)[C@@H]1NC(=O)[C@@H]2CSSC[C@H](NC(=O)[C@H](CCCNC(=N)N)NC(=O)CNC(=O)[C@H](CC(=O)O)NC(=O)[C@@H]3CCCN3C(=O)N[C@@H](Cc3ccccc3)C(=O)N2)C(=O)N[C@@H]([C@H](C)O)C(=O)N[C@@H](CCCCN)C(=O)N([C@@H](CO)C(=O)O)C(=O)[C@H]([C@@H](C)CC)NC(=O)[C@@H]2CCCN2C(=O)[C@@H]2CCCN2C1=O |  |  | IC50 (A549): > 100 µM; IC50 (Calu-3 [4]): > 100 µM |
| CC[C@H](C)[C@@H]1NC(=O)[C@H](CO)NC(=O)[C@H](CC(=O)O)NC(=O)[C@H](Cc2ccccc2)NC(=O)[C@@H]2CSSC[C@H](NC(=O)[C@H](Cc3ccccc3)NC(=O)[C@H](CC(=O)O)NC1=O)C(=O)N[C@H](c1cccc3ccccc13)CC(=O)N[C@@H](CCCNC(=N)N)C(=O)NC(=O)[C@H](CC(=O)O)NC(=O)N[C@@H](CCCNC(=N)N)C(=O)N[C@H](c1cccc3ccccc13)CC(=O)N2 (R[βAla(3S-(1-naphthyl))]CFDSIDFC[βAla(3S-(1-naphthyl))]; disulfide 3-10; linker N-C via X1) | 4.16 µM | > 50 µM |  |
| CC[C@H](C)[C@@H]1NC(=O)[C@@H]2CCCN2C(=O)[C@@H]2CCCN2C(=O)NC(=O)[C@H](CC(=O)O)NC(=O)[C@H](Cc2ccccc2)NC(=O)[C@@H]2CSSC[C@H](NC(=O)N[C@H](c3cccc4ccccc34)CC(=O)N[C@@H](CCCNC(=N)N)C(=O)N3CCC[C@H]3C(=O)NCC(=O)N[C@@H](CCCNC(=N)N)C(=O)N[C@H](c3cccc4ccccc34)CC(=O)N2)C(=O)N[C@@H](Cc2ccccc2)C(=O)NC(=O)[C@H](CC(=O)O)NC(=O)[C@H](CO)NC1=O | 7.22 µM | > 30 µM |  |

Further lines, with some results ahead:

| IC50 (BT-474) | IC50 (MCF7) | SMILES | also measured |
| --- | --- | --- | --- |
| > 100 µM | > 100 µM | NCCCC[C@H](N)C(=O)N[C@@H](CC(=O)N[C@@H](Cc1ccccc1)C(=O)O)c1ccc(-c2ccccc2)cc1 | IC50 (A549): > 100 µM; IC50 (Calu-3 [4]): > 100 µM |
| 5.23 µM | > 50 µM | N=C(N)NCCC[C@@H]1NC(=O)[C@H]2CCCN2C(=O)[C@@H]2CCCN2C(=O)[C@H](CCCNC(=N)N)NC(=O)C[C@H](c2cccc3ccccc23)NC(=O)N[C@H]2CSSC[C@H](NC(=O)C[C@H](c3cccc4ccccc34)NC1=O)C(=O)N[C@@H](Cc1ccccc1)C(=O)NC(=O)[C@H](Cc1ccccc1)NC2=O |  |
